ChEMBL document CHEMBL1129970, “Biologically active conformer of the effector region of human C5a and modulatory effects of N-terminal receptor binding determinants on activity” (J Med Chem, 1997)
Peptide text beside a SMILES is read from it.

Columns and labels:
Homo sapiens [1] = species on record: Homo sapiens; assay: Effective concentration to induce smooth muscle contraction in human fetal artery; assay type: functional; settings: Muscle tissue
In short: (§1)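 Human fetal artery smooth muscle contraction; full dose–response curves for recombinant human C5a or each peptide in the same tissue preparation. EC50 is the concentration giving 50% of the maximal response, read relative to the C5a maximum. pD2 = −log EC50 (M), averaged per peptide ± SE. Log potency ratio pD2(C5a) − pD2(peptide) is computed within each experiment. Relative potency = antilog(−Δ) × 100.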

Homo sapiens [2] = species on record: Homo sapiens; assay: Effective concentration to stimulate beta-glucuronidase release from human polymorphonuclear cells (PMN) (n=3); assay type: functional
In short: (§2)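 Human PMNs pretreated with cytochalasin B (5 μg/mL, 10 min, 37 °C), then 10⁶ cells stimulated for 60 min at 37 °C. β-Glucuronidase in the supernatant is assayed with 0.01 M p-nitrophenyl β-D-glucuronide (0.1 M acetate, pH 4, 18 h) in triplicate. Reaction stopped with glycine pH 10 and read at 415 nm. pD2 is taken from dose–response curves against the C5a EC50. Efficacy is given relative to C5a maximum (100%).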

Homo sapiens [3] = species on record: Homo sapiens; assay: Spasmogenic activity was measured by the ability to induce smooth muscle contraction in human fetal artery; assay type: functional, Muscle tissue; in short: as §1
Homo sapiens [4] = species on record: Homo sapiens; assay: Maximum efficacy relative to C5a (100%) for human polymorphonuclear cells (PMN) was determined (n=3); assay type: functional; in short: as §2
Homo sapiens [5] = species on record: Homo sapiens; assay: Log potency ratio [pD2(C5a)-pD2(peptide)] was determined in human polymorphonuclear cells (PMN) (n=3); assay type: functional; in short: as §2
Homo sapiens [6] = species on record: Homo sapiens; assay: Relative potency of peptide for human fetal artery was determined; assay type: functional; in short: as §1
Homo sapiens [7] = species on record: Homo sapiens; assay: Tested for the ability to stimulate beta-glucuronidase release from human polymorphonuclear cells (PMN) (n=3); assay type: functional; in short: as §2
[8] = Selectivity of peptide was determined from antilog[pD2(fetal artery)-pD2 (PMN enzyme release)] (n=12); assay type: functional
In short: (§3)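 Selectivity = antilog[pD2(fetal artery) − pD2(PMN β-glucuronidase release)]. pD2 values come from full dose–response curves in each assay, each generated alongside C5a.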

Homo sapiens [9] = species on record: Homo sapiens; assay: Relative potency of peptide to stimulate beta-glucuronidase release from human polymorphonuclear cells (PMN) (n=3); assay type: functional; in short: as §2
Homo sapiens [10] = species on record: Homo sapiens; assay: Log potency ratio [pD2(C5a)-pD2(peptide)] was determined in human fetal artery; assay type: functional; in short: as §1
Homo sapiens [11] = species on record: Homo sapiens; assay: Relative potency of peptide to stimulate beta-glucuronidase release from human polymorphonuclear cells (PMN) (n=5); assay type: functional; in short: as §2
Homo sapiens [12] = species on record: Homo sapiens; assay: Relative affinity for PMN receptor (n=3); assay type: functional
In short: (§4)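 Competition binding on freshly isolated intact human PMNs (0.25 × 10⁶) with 20 pM [¹²⁵I]C5a plus unlabeled C5a or peptide. Buffer is 50 mM HEPES, 1 mM CaCl₂, 5 mM MgCl₂, 0.5% BSA. Incubation 60 min at 4 °C, then filtration, ice-cold washes and gamma counting, triplicates. Nonspecific binding defined with 1 mM peptide or 100 nM C5a. Relative affinity = antilog[−(log IC50 C5a − log IC50 peptide)] × 100. The potency/binding ratio is EC50 divided by the binding IC50.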

[13] = Selectivity of peptide was determined from antilog[pD2(fetal artery)-pD2 (PMN enzyme release)] (n=35); assay type: functional; in short: as §3
Homo sapiens [14] = species on record: Homo sapiens; assay: Tested for inhibition of binding of [125I]-C5a to intact human polymorphonuclear cells (PMN) (n=3); assay type: functional; in short: as §4
[15] = (§5) Ratio of concentration agonist potency (EC50) to concentration inhibiting [125I]C5a binding (n=3); in short: as §4
Homo sapiens [16] = species on record: Homo sapiens; assay: Maximum efficacy relative to C5a (100%) for human polymorphonuclear cells (PMN) was determined (n=5); assay type: functional; in short: as §2
Homo sapiens [17] = species on record: Homo sapiens; assay: Tested for the ability to stimulate beta-glucuronidase release from human polymorphonuclear cells (PMN) (n=5); assay type: functional; in short: as §2
Homo sapiens [18] = species on record: Homo sapiens; assay: Effective concentration to stimulate beta-glucuronidase release from human polymorphonuclear cells (PMN) (n=5); assay type: functional; in short: as §2
Homo sapiens [19] = species on record: Homo sapiens; assay: Log potency ratio [pD2(C5a)-pD2(peptide)] was determined in human polymorphonuclear cells (PMN) (n=5); assay type: functional; in short: as §2
Homo sapiens [20] = species on record: Homo sapiens; assay: Log potency ratio [pD2(C5a)-pD2(peptide)] was determined in human polymorphonuclear cells (PMN) (n=6); assay type: functional; in short: as §2
Homo sapiens [21] = species on record: Homo sapiens; assay: Relative potency of peptide to stimulate beta-glucuronidase release from human polymorphonuclear cells (PMN) (n=6); assay type: functional; in short: as §2
Homo sapiens [22] = species on record: Homo sapiens; assay: Log potency ratio [log IC50(C5a)-log IC50(peptide)] was determined in human polymorphonuclear cells (PMN) (n=3); assay type: functional; in short: as §4
Homo sapiens [23] = species on record: Homo sapiens; assay: Tested for the ability to stimulate beta-glucuronidase release from human polymorphonuclear cells (PMN) (n=6); assay type: functional; in short: as §2
Homo sapiens [24] = species on record: Homo sapiens; assay: as §5; assay type: functional; in short: as §4
Homo sapiens [25] = species on record: Homo sapiens; assay: Maximum efficacy relative to C5a (100%) for human polymorphonuclear cells (PMN) was determined (n=6); assay type: functional; in short: as §2
Homo sapiens [26] = species on record: Homo sapiens; assay: Selectivity of peptide was determined from antilog [pD2(fetal artery)-pD2 (PMN enzyme release)] (n=28); assay type: functional; in short: as §3
Homo sapiens [27] = species on record: Homo sapiens; assay: Tested for inhibition of binding of [125I]C5a to intact human polymorphonuclear cells (PMN) (n=3); assay type: functional; in short: as §4
Homo sapiens [28] = species on record: Homo sapiens; assay: Effective concentration to stimulate beta-glucuronidase release from human polymorphonuclear cells (PMN) (n=6); assay type: functional; in short: as §2
Homo sapiens [29] = species on record: Homo sapiens; assay: Tested for the ability to stimulate beta-glucuronidase release from human polymorphonuclear cells (PMN) (n=4); assay type: functional; in short: as §2
Homo sapiens [30] = species on record: Homo sapiens; assay: Maximum efficacy relative to C5a (100%) for human polymorphonuclear cells (PMN) was determined (n=4); assay type: functional; in short: as §2
Homo sapiens [31] = species on record: Homo sapiens; assay: Log potency ratio [pD2(C5a)-pD2(peptide)] was determined in human polymorphonuclear cells (PMN) (n=4); assay type: functional; in short: as §2
[32] = Selectivity of peptide was determined from antilog[pD2(fetal artery)-pD2 (PMN enzyme release)] (n=7); assay type: functional; in short: as §3
Homo sapiens [33] = species on record: Homo sapiens; assay: Relative potency of peptide to stimulate beta-glucuronidase release from human polymorphonuclear cells (PMN) (n=4); assay type: functional; in short: as §2
[34] = Selectivity of peptide was determined from antilog[pD2(fetal artery)-pD2 (PMN enzyme release)] (n=8); assay type: functional; in short: as §3

Compound	EC50 (Homo sapiens [1]) [µM]	pD2 (Homo sapiens [3])	Potency (Homo sapiens [6]) [%]	Mean log concentration ratio (Homo sapiens [10])	C5a affinity (Homo sapiens [12]) [%]	pD2 (Homo sapiens [29])	C5a max (Homo sapiens [30]) [%]	Mean log concentration ratio (Homo sapiens [31])	Potency (Homo sapiens [33]) [%]	also measured
CSCC[C@H](NC(=O)[C@@H]1CCCN1C(=O)[C@H](CCCCN)NC(=O)[C@H](Cc1ccccc1)NC(=O)[C@H](CO)NC(=O)[C@H](Cc1ccc(O)cc1)NC(=O)CCCCCNC(=O)[C@@H](N)CCCCN)C(=O)N1CCC[C@H]1C(=O)N[C@@H](CC(C)C)C(=O)N[C@H](C)C(=O)N[C@@H](CCCN=C(N)N)C(=O)O [listing 1 of 2 here]	0.09	–	–	–	–	–	–	–	–	EC50 (Homo sapiens [2]): 4.3 µM
CSCC[C@H](NC(=O)[C@@H]1CCCN1C(=O)[C@H](CCCCN)NC(=O)[C@H](Cc1ccccc1)NC(=O)[C@H](CO)NC(=O)[C@H](Cc1ccc(O)cc1)NC(=O)CCCCCNC(=O)[C@@H](N)CCCCN)C(=O)N1CCC[C@H]1C(=O)N[C@@H](CC(C)C)C(=O)N[C@H](C)C(=O)N[C@@H](CCCN=C(N)N)C(=O)O [listing 2 of 2 here]	–	7.14	14	0.84	–	–	–	–	–	C5a max (Homo sapiens [4]): 145%; Mean log concentration ratio (Homo sapiens [5]): 1.93; pD2 (Homo sapiens [7]): 5.37; Selectivity [8]: 59; Potency (Homo sapiens [9]): 1.2%
CSCC[C@H](NC(=O)[C@H](CC(=O)O)NC(=O)[C@H](CCCCN)NC(=O)[C@H](Cc1ccccc1)NC(=O)[C@H](CO)NC(=O)[C@@H](N)Cc1ccc(O)cc1)C(=O)N[C@@H](CCC(N)=O)C(=O)N[C@@H](CC(C)C)C(=O)NCC(=O)N[C@@H](CCCN=C(N)N)C(=O)O (H-YSFKDMQLGR-OH)	9.6	4.96	0.1	3	0.022	–	–	–	–	Potency (Homo sapiens [11]): 0.04%; Selectivity [13]: 8.3; IC50 (Homo sapiens [14]): 1.3 µM; Ratio [15]: 72; C5a max (Homo sapiens [16]): 87%; pD2 (Homo sapiens [17]): 4.04; EC50 (Homo sapiens [18]): 92 µM; Mean log concentration ratio (Homo sapiens [19]): 3.42
CSCC[C@H](NC(=O)[C@H](CC(=O)O)NC(=O)[C@H](CCCCN)NC(=O)[C@H](Cc1ccccc1)NC(=O)[C@H](CO)NC(=O)[C@@H](N)Cc1ccc(O)cc1)C(=O)N1CCC[C@H]1C(=O)N[C@@H](CC(C)C)C(=O)N[C@H](C)C(=O)N[C@@H](CCCN=C(N)N)C(=O)O	0.5	6.32	2.2	1.66	0.007	–	–	–	–	Mean log concentration ratio (Homo sapiens [20]): 3.35; Potency (Homo sapiens [21]): 0.04%; Mean log concentration ratio (Homo sapiens [22]): 4.13; pD2 (Homo sapiens [23]): 4.14; Ratio (Homo sapiens [24]): 19; C5a max (Homo sapiens [25]): 174%; Selectivity (Homo sapiens [26]): 151; IC50 (Homo sapiens [27]): 3.7 µM; EC50 (Homo sapiens [28]): 72 µM
CSCC[C@H](NC(=O)[C@@H]1CCCN1C(=O)[C@H](CCCCN)NC(=O)[C@H](Cc1ccccc1)NC(=O)[C@H](CO)NC(=O)[C@H](Cc1ccc(O)cc1)NC(=O)CCCCCNC(=O)[C@H](Cc1c[nH]c2ccccc12)NC(=O)[C@@H](N)CC(=O)O)C(=O)N1CCC[C@H]1C(=O)N[C@@H](CC(C)C)C(=O)N[C@H](C)C(=O)N[C@@H](CCCN=C(N)N)C(=O)O	–	6.96	8.5	0.91	–	5.14	173	2.3	0.5	Selectivity [32]: 66
CSCC[C@H](NC(=O)[C@@H]1CCCN1C(=O)[C@H](CCCCN)NC(=O)[C@H](Cc1ccccc1)NC(=O)[C@H](CO)NC(=O)[C@H](Cc1ccc(O)cc1)NC(C)=O)C(=O)N1CCC[C@H]1C(=O)N[C@@H](CC(C)C)C(=O)N[C@H](C)C(=O)N[C@@H](CCCN=C(N)N)C(=O)O	–	6.98	9.6	0.74	–	5.03	148	2.44	0.4	Selectivity [34]: 89
